Tests used:
[1] = tested on: CNE; test: Cytotoxicity against human CNE cells after 72 hrs by MTT assay; assay type: functional, cell-based
In short: (§1)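 Cells were plated at 5000 per well in 1640 medium with 5% heat-inactivated calf serum and penicillin/streptomycin, at 37 °C and 5% CO2. After 24 h, compounds in DMSO were added at final 100, 33.3, 11.1 and 3.7 µg/ml for 72 h. MTT (5 mg/ml in 0.9% NaCl) was then added for 3 h, the formazan dissolved in DMSO, and absorbance read at 570 nm.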

[2] = tested on: HeLa; test: Cytotoxicity against human HeLa cells after 72 hrs by MTT assay; assay type: functional, cell-based; in short: as §1
[3] = Cytotoxicity against human LS 174T cells after 72 hrs by MTT assay; assay type: functional, cell-based; conditions: LS174T; in short: as §1
[4] = Hydrolytic stability assessed as compound degradation at 2 mg in sodium dihydrogen phosphate buffered 0.3% sodium carboxymethylcellulose solution at pH 7.4 after 45 hrs by HPLC; assay type: physicochemical; conditions: read-out: Activity
In short: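 2 mg of sample was vortexed into 1 ml of 0.3% (w/v) CMCNa solution in phosphate buffer at pH 7.4 and kept in the dark at 37 °C. HPLC peak areas were recorded. Degradation = (area at 0 h − area at end time) / area at 0 h × 100%.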

[5] = tested on: KB (human); test: Cytotoxicity against human KB cells after 72 hrs by MTT assay
[6] = tested on: PC-3; test: Cytotoxicity against human PC3 cells after 72 hrs by MTT assay; assay type: functional, cell-based; conditions: PC-3, 72 h; in short: as §1
[7] = tested on: HL-60 (human); test: Cytotoxicity against human HL60 cells after 72 hrs by MTT assay; conditions: HL-60, 72 h
[8] = tested on: BGC-823; test: Cytotoxicity against human BGC823 cells after 72 hrs by MTT assay; assay type: functional, cell-based; conditions: BGC-823, 72 h; in short: as §1

| Compound | degraded at 45 h [4] [%] | IC50 [1] [µM] | IC50 [2] [µM] | IC50 [3] [µM] | IC50 [5] [µM] | IC50 [6] [µM] | IC50 [7] [µM] | IC50 [8] [µM] |
| --- | --- | --- | --- | --- | --- | --- | --- | --- |
| O=C(/C=C/c1cccs1)/C=C/c1cccs1 | 0 | 154 | 6.2 | 79.5 | 123 | 10.3 |  |  |
| O=C(/C=C/c1ccccc1C(F)(F)F)/C=C/c1ccccc1C(F)(F)F | 0 |  |  |  | < 3.7 | 0.35 | < 10 |  |
| O=C1/C(=C/c2ccccc2Cl)CC/C1=C\c1ccccc1Cl | 0 |  |  |  | 96 |  | 87.2 |  |
| COc1cc(/C=C/C(=O)/C=C/c2cc(OC)c(OC)c(OC)c2)cc(OC)c1OC | 0 |  | 95 | 148 | 98.7 | 8.8 |  |  |
| O=C1/C(=C/c2ccc(OC3CCCCO3)cc2)CC/C1=C\c1ccc(OC2CCCCO2)cc1 (centres undefined) | 0 |  | 39.1 |  |  |  |  |  |
| O=C1/C(=C/c2ccc(Br)s2)CC/C1=C\c1ccc(Br)s1 | 0 |  |  | 9 |  |  |  |  |
| Cn1cccc1/C=C1\CC/C(=C\c2cccn2C)C1=O | 0 |  |  | 9.2 |  |  |  |  |
| O=C1/C(=C/c2ccccc2F)CCC/C1=C\c1ccccc1F | 0 | 130 | 15.5 |  | 74.1 | 45.8 |  |  |
| O=C(/C=C/c1ccccc1Cl)/C=C/c1ccccc1Cl | 0 |  |  |  | 59 |  | 8.6 |  |
| O=C(/C=C/c1ccc(Br)o1)/C=C/c1ccc(Br)o1 | 0 |  | 16.8 | 58.8 | 24.5 | 34.3 |  | 30.9 |
| O=C1/C(=C/c2ccccc2Br)CCC/C1=C\c1ccccc1Br | 0 |  |  |  | 55.3 |  |  |  |
| COc1cccc(/C=C/C(=O)/C=C/c2cccc(OC)c2OC)c1OC | 0 |  |  | 48 | 24.3 |  | 4.5 | 24.4 |
| O=C(/C=C/c1ccc(OC2CCCCO2)cc1)/C=C/c1ccc(OC2CCCCO2)cc1 (centres undefined) | 0 |  |  |  |  | 43.4 | 0.3 |  |
| O=C1/C(=C/c2ccccc2Cl)CCC/C1=C\c1ccccc1Cl | 0 |  |  | 4.2 | 6.7 | 13.8 | 98.3 | 4.4 |
| Cn1cccc1/C=C1\CCC/C(=C\c2cccn2C)C1=O | 0 |  |  |  | 2.3 |  |  |  |
| O=C(/C=C/C=C/c1ccccc1)/C=C/C=C/c1ccccc1 | 0 |  |  |  |  |  | 36.5 |  |
| O=C1/C(=C/c2ccccc2C(F)(F)F)CC/C1=C\c1ccccc1C(F)(F)F | 0 |  |  | 213 | < 9.34 |  |  |  |

| Compound | degraded at 45 h [4] [%] | IC50 [1] [µM] | IC50 [2] [µM] | IC50 [3] [µM] | IC50 [5] [µM] | IC50 [6] [µM] | IC50 [7] [µM] | IC50 [8] [µM] |
| --- | --- | --- | --- | --- | --- | --- | --- | --- |
| CN(C)CCCOc1ccc(/C=C2\CC/C(=C\c3ccc(OCCCN(C)C)cc3)C2=O)cc1 | 0 | 2.4 |  |  | 3.3 |  |  |  |
| O=C1/C(=C/c2cccs2)CCC/C1=C\c1cccs1 [TENYLIDONE] | 0 |  |  |  | 86 |  |  |  |
| O=C1/C(=C/c2ccccc2C(F)(F)F)CCC/C1=C\c1ccccc1C(F)(F)F | 0 |  | 46.3 |  | 54 |  |  |  |
| O=C1/C(=C/c2ccc(Br)o2)CCC/C1=C\c1ccc(Br)o1 | 0 |  |  |  |  | 21.8 | 65.8 |  |
| O=C(/C=C/c1ccc(O)cc1)/C=C/c1ccc(O)cc1 | 0 |  | 217 |  | 41.5 | 48.9 |  |  |
| O=C(/C=C/c1ccc2ccccc2c1)/C=C/c1ccc2ccccc2c1 | 0 |  |  |  |  |  | 69.2 | 39.7 |
| COc1ccccc1/C=C/C(=O)/C=C/c1ccccc1OC | 0 |  | 161 |  | < 12.6 |  | < 12.6 |  |
| Cc1ccc(C)c(/C=C/C(=O)/C=C/c2cc(C)ccc2C)c1 | 0 | 17.7 | 6.1 | 103 |  | 5.2 |  |  |
| Cc1ccsc1/C=C/C(=O)/C=C/c1sccc1C | 0 |  |  |  |  | 138 |  |  |
| C=CCOc1ccc(/C=C/C(=O)/C=C/c2ccc(OCC=C)cc2)cc1 | 0 |  |  |  |  |  | 64.6 |  |
| O=C1/C(=C/C=C/c2ccccc2)CC/C1=C\C=C\c1ccccc1 | 0 |  |  |  |  | 117 |  |  |
| O=C1/C(=C/C=C/c2ccccc2)CCC/C1=C\C=C\c1ccccc1 | 0 |  | 49.9 | 24.3 | 29.4 | 61.5 |  | 15.6 |
| O=C1/C(=C/c2ccc(OC3CCCCO3)cc2)CCC/C1=C\c1ccc(OC2CCCCO2)cc1 (centres undefined) | 0 |  |  | 3.9 |  |  | 134 |  |
| CC(C)(C)c1ccc(/C=C/C(=O)/C=C/c2ccc(C(C)(C)C)cc2)cc1 | 0 | 89.8 | 21.8 |  |  | 12 |  |  |
| O=C1/C(=C/c2ccccc2Br)CC/C1=C\c1ccccc1Br | 0 | 32.8 |  |  | 109 | 24.7 |  |  |
| O=C(/C=C/c1ccc(F)cc1)/C=C/c1ccc(F)cc1 | 0 |  |  | 98.8 | 94.6 | 15.2 |  |  |

Continued, in another order:

| degraded at 45 h [4] [%] | Compound | IC50 [1] [µM] | IC50 [2] [µM] | IC50 [3] [µM] | IC50 [5] [µM] | IC50 [6] [µM] | IC50 [7] [µM] | IC50 [8] [µM] |
| --- | --- | --- | --- | --- | --- | --- | --- | --- |
| 0 | COc1cc(/C=C2\CCC/C(=C\c3ccc(O)c(OC)c3)C2=O)ccc1O [CYCLOVALONE] | 17.6 |  | 4.6 | < 10.1 |  |  |  |
| 0 | O=C1/C(=C/c2ccc3ccccc3c2)CC/C1=C\c1ccc2ccccc2c1 |  |  |  |  |  |  | 38.1 |
| 0 | COc1cc(/C=C2\CCC/C(=C\c3cc(OC)c(OC)c(OC)c3)C2=O)cc(OC)c1OC |  | 27.5 |  | 117 | 22.7 | 29.3 |  |
| 0 | CN(C)c1ccc(/C=C2\CC/C(=C\c3ccc(N(C)C)cc3)C2=O)cc1 |  |  |  |  |  |  |  |
| 0 | COc1ccccc1/C=C1\CC/C(=C\c2ccccc2OC)C1=O |  |  |  |  | 5.3 | 2.3 |  |
| 0 | COc1cccc(/C=C2\CC/C(=C\c3cccc(OC)c3OC)C2=O)c1OC |  | 249 |  |  |  |  |  |
| 0 | O=C1/C(=C/c2ccc3c(c2)OCO3)CC/C1=C\c1ccc2c(c1)OCO2 |  |  |  |  |  | 225 |  |
| 0 | CC(C)(C)c1ccc(/C=C2\CCC/C(=C\c3ccc(C(C)(C)C)cc3)C2=O)cc1 |  |  |  | 78.9 |  |  |  |
| 0 | O=C1/C(=C/c2ccc(F)cc2)CC/C1=C\c1ccc(F)cc1 |  | 1.2 |  |  |  |  |  |
| 0 | COc1cccc(/C=C2\CCC/C(=C\c3cccc(OC)c3OC)C2=O)c1OC |  |  | 84.5 | 179 |  |  | 55.3 |
| 0 | CCOc1ccc(/C=C2\CCC/C(=C\c3ccc(OCC)cc3)C2=O)cc1 |  |  | 5.6 |  |  | 85.8 |  |
| 0 | C=CCOc1cc(/C=C2\CC/C(=C\c3ccc(OC)c(OCC=C)c3)C2=O)ccc1OC |  |  |  |  |  |  | 32.6 |
| 0 | O=C1/C(=C/c2ccc(F)cc2)CCC/C1=C\c1ccc(F)cc1 | 77.9 |  | 7.4 | 150 |  | 58.1 | 87.3 |
| 0 | Cc1ccc(C)c(/C=C2\CCC/C(=C\c3cc(C)ccc3C)C2=O)c1 |  |  |  | 35.3 |  |  |  |
| 0 | O=C1/C(=C/c2cccc(Br)c2)CCC/C1=C\c1cccc(Br)c1 |  | 15.7 | 11.5 | 15.9 |  |  |  |
| 0 | COc1cc(/C=C2\CC/C(=C\c3cc(OC)c(OC)c(OC)c3)C2=O)cc(OC)c1OC |  |  |  |  |  |  |  |
| 0 | C=CCOc1ccc(/C=C2\CCC/C(=C\c3ccc(OCC=C)cc3)C2=O)cc1 |  |  |  | 85.3 |  |  |  |
| 0 | Cc1ccc(/C=C2\CCC/C(=C\c3ccc(C)s3)C2=O)s1 |  |  |  | 249 | 77.6 |  |  |
| 0 | CCOc1ccc(/C=C2\CC/C(=C\c3ccc(OCC)cc3)C2=O)cc1 |  | 24 |  |  |  |  |  |
| 0 | C=CCOc1ccc(/C=C2\CCC/C(=C\c3ccc(OCC=C)c(OC)c3)C2=O)cc1OC |  |  |  | 102 |  |  |  |

From ChEMBL document CHEMBL1153929, “Exploration and synthesis of curcumin analogues with improved structural stability both in vitro and in vivo as cytotoxic agents” (Bioorg Med Chem, 2009)
